Here are results for six molecules from ChEMBL document CHEMBL3244306, “Folate analogues altered in the C9-N10 bridge region: N10-Toxylisohomofolic acid and N10-Toxylisohomoaminopterin” (1978).

Usually inhibition stands for the change of the read-out against control, counted positive when it falls. As usually defined, the GI50 is the concentration at which growth is held to half of that of the control.

In brackets after ≈: the same amount, converted by molar mass. Activity calls are given as the source filed them. The rule behind the calls is not given here.

Assay [1] relates to Lacticaseibacillus casei. The assay is described as follows: Antibacterial activity against Lactobacillus casei ATCC 7469 assessed as growth inhibition. It counts as functional.
Assay [2] deals with Enterococcus faecium. The assay is described as follows: Antibacterial activity against Streptococcus faecium ATCC 8043 assessed as growth inhibition. Type of assay: functional.
In assay [3] the test system is Lacticaseibacillus casei. The experiment in a line: Antibacterial activity against methotrexate-resistant Lactobacillus casei assessed as growth inhibition up to 4 ug/ml. Type of assay: functional, organism-based.
Assay [4] concerns Enterococcus faecium. The assay is described as follows: Antibacterial activity against methotrexate-resistant Streptococcus faecium assessed as growth inhibition up to 4 ug/ml. It counts as functional, organism-based.
The subject of assay [5] is Pediococcus. The experiment in a line: Antimicrobial activity against Pediococcus cerevisiae ATCC 8081 assessed as growth inhibition. It counts as functional.
Assay [6] addresses Dihydrofolate reductase (Lactobacillus casei) (UniProt P00381). The experiment in a line: Inhibition of Lactobacillus casei DHFR at 1 X 10^-4 M relative to control. As to conditions: Lacticaseibacillus casei.
In assay [7] the target is T1, Thymidylate synthase (Lactobacillus casei) (UniProt P00469).
T1 sequence (whole entry): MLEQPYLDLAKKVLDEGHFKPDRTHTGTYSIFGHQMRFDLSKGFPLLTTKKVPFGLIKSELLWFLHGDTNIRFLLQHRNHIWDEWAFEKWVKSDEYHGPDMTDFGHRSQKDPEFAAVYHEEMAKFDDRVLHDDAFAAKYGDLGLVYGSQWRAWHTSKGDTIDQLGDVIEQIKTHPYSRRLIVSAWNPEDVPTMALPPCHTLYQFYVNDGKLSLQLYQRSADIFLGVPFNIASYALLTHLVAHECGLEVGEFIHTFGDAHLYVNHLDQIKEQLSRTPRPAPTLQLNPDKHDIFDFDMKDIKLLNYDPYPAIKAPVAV
The experiment in a line: Inhibition of Lactobacillus casei thymidylate synthase assessed as conversion of dUMP32 to dTP32PP at 6 X 10^-5 M after 30 mins relative to control. As to conditions: Lacticaseibacillus casei.

Assay [8] concerns Lacticaseibacillus casei. The assay is described as follows: Inhibition of 5-[14C]methyltetrahydrofolate uptake in Lactobacillus casei at 4 X 10^-7 M relative to control. Type of assay: functional. Summed up:
(§1)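 Cells (1.0 × 10⁹, 1.0 mg dry weight) in 0.1 M potassium phosphate pH 6.5 with 1% glucose and […] (40000 cpm) 5-[¹⁴C]methyltetrahydrofolate, 1.0 mL total. Incubated 1 min at 37 °C, then stopped by membrane filtration with three ice-cold saline washes. Dried filters were scintillation counted. Uptake is compared with a control.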

Assay [9] relates to Lacticaseibacillus casei. The experiment in a line: Inhibition of 5-[14C]methyltetrahydrofolate uptake in Lactobacillus casei at 1.5 X 10^-5 M relative to control. It counts as functional. Summed up:
as §1

In assay [10] the target is Dihydrofolate reductase (Lactobacillus casei) (UniProt P00381). The assay is described as follows: Inhibition of Lactobacillus casei DHFR at 6.2 X 10^-5 M relative to control. As to conditions: Lacticaseibacillus casei.
Dihydrofolate reductase (Lactobacillus casei), sequence (P00381 whole entry): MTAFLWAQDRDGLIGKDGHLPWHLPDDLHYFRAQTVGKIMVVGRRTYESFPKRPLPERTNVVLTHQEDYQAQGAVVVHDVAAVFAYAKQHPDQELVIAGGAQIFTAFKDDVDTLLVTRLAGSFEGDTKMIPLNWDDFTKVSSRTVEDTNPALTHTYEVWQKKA
Assay [11] concerns the target T1, Thymidylate synthase (Lactobacillus casei). The assay is described as follows: Inhibition of Lactobacillus casei thymidylate synthase assessed as conversion of dUMP32 to dTP32PP at 1 X 10^-4 M after 30 mins relative to control. The note with it: Lacticaseibacillus casei.
The test system of assay [12] is Lacticaseibacillus casei. The assay is described as follows: Inhibition of 5-[14C]methyltetrahydrofolate uptake in Lactobacillus casei at 1 X 10^-4 M relative to control. It counts as functional. The procedure, abridged:
as §1

The test system of assay [13] is Lacticaseibacillus casei. The assay is described as follows: Inhibition of 5-[14C]methyltetrahydrofolate uptake in Lactobacillus casei at 1.6 X 10^-6 M relative to control. Type of assay: functional. The procedure, abridged: as §1

For `Cc1ccc(S(=O)(=O)N(Cc2ccc(C(=O)N[C@@H](CCC(=O)O)C(=O)O)cc2)Cc2cnc3nc(N)nc(O)c3n2)cc1`, the “growth inhibition (GI)” value in [1], in assay [2], in assay [3], in assay [4] and in assay [5] was “inactive” each time. For the same molecule, the inhibition in assay [6] is 32%; in assay [7] it was 12%. The molecule also yielded an inhibition at 0.4 µM in assay [8] of 50%.
Turning to `COC(=O)c1ccc(CN(Cc2cnc3nc(N)nc(O)c3n2)S(=O)(=O)c2ccc(C)cc2)cc1`, the inhibition turned out to be 23% in assay [6] and 16% in [7]. In assay [9], testing at 15 µM gave an inhibition of 50%.
Take `Cc1ccc(S(=O)(=O)N(Cc2ccc(C(=O)N[C@@H](CCC(=O)O)C(=O)O)cc2)Cc2cnc3nc(N)nc(N)c3n2)cc1`: the GI50 was 0.2 mg/L (≈ 0.329 µM) in assay [1] and 3.8 mg/L (≈ 6.24 µM) in assay [2]. In addition, the “growth inhibition (GI)” value in assay [3], in assay [4] and in assay [5] was “inactive” throughout. The inhibition is 50% in [10] and 20% in assay [11]. In assay [8], this molecule had an inhibition at 0.4 µM of 50%.
As for `Cc1ccc(S(=O)(=O)N(Cc2ccc(C(=O)O)cc2)Cc2cnc3nc(N)nc(O)c3n2)cc1`, the inhibition in assay [6] stood at 25%; in assay [7], 15%.
With `COC(=O)c1ccc(CN(CC2=Nc3c(N)nc(N)nc3NC2)S(=O)(=O)c2ccc(C)cc2)cc1`, the inhibition in assay [6] and in assay [11] was 0% in each case. The molecule also gave an inhibition at 100 µM in assay [12] of 32%.
As to `Cc1ccc(S(=O)(=O)N(Cc2ccc(C(=O)O)cc2)Cc2cnc3nc(N)nc(N)c3n2)cc1`, the inhibition stood at 17% in assay [6] and 0% in assay [11]. In assay [13], this molecule came in with an inhibition at 1.6 µM of 50%.
